Activity calls are given as the source filed them. No cut-off for these calls is given here.
Columns and labels:
[1] = test system: Hepatitis C virus subtype 1b; assay: Inhibition of polyU RNA-stimulated recombinant full length HCV genotype 1b NS3 ATPase activity assessed as Kcat for substrate at 25 uM in presence of 5 mM ATP measured for 1 min by pyruvate kinase/ lactate dehydrogenase enzyme coupled spectrophotometric method (reference value: 68 /s)
[2] = test system: Hepatitis C virus subtype 1b; assay: Inhibition of polyU RNA-stimulated recombinant full length HCV genotype 1b NS3 ATPase activity assessed as Km for substrate at 25 uM in presence of 5 mM ATP measured for 1 min by pyruvate kinase/ lactate dehydrogenase enzyme coupled spectrophotometric method (reference value: 0.41 mM)
[3] = test system: Hepatitis C virus subtype 1b; assay: Inhibition of recombinant full length HCV genotype 1b NS3 helicase activity assessed as reduction in 5'-FAM labeled dsDNA substrate unwinding at 30 uM preincubated for 10 mins followed by MgCl2/ATP addition and measured after 30 mins by real-time fluorescence assay
Summary of the method: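 96-well real-time unwinding of a fluorescently labelled duplex DNA by full-length recombinant NS3 with saturating ATP and Mg2+. Read-out was the increase in FAM fluorescence. Compounds were tested at 30 µM in 5% DMSO. Unwinding rates were normalized to DMSO controls. Values are the mean ± standard deviation of triplicate measurements.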

[4] = (§1) Inhibition of recombinant full length HCV genotype 1b NS3 helicase activity assessed as reduction in 5'-FAM labeled dsDNA substrate unwinding preincubated for 10 mins followed by MgCl2/ATP addition and measured after 30 mins by real-time fluorescence assay; parameters: species or system Hepatitis C virus subtype 1b
Summary of the method: (§2)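 Real-time plate unwinding of a FAM-labelled duplex DNA by full-length recombinant NS3 with saturating ATP and Mg2+, read as the fluorescence increase. Compounds were dosed over a range to derive an IC50.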

[5] = test system: Hepatitis C virus subtype 1b; assay: as §1; summary of the method: as §2
[6] = test system: Hepatitis C virus subtype 1b; assay: (§3) Inhibition of recombinant full length HCV genotype 1b NS3 helicase activity assessed as reduction in radiolabeled dsDNA substrate unwinding by measuring unwinding rate constant at 25 uM preincubated for 5 mins followed by MgCl2/ATP addition and measured up to 50 mins by PAGE based phosphor imaging analysis (reference value: 0.039 +/- 0.002 /min)
Summary of the method: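 Gel-based unwinding of 2 nM radiolabelled duplex DNA by 100 nM recombinant NS3 with excess ATP. Compound was present at 25 µM. Unwound fraction was quantified at time points and fit to a single exponential for the rate constant. Triplicate experiments were averaged.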

[7] = test system: Hepatitis C virus subtype 1b; assay: as §3, with “radiolabeled 38 bp dsRNA” for “radiolabeled dsDNA”, “for 20” for “for 5”, “to 4” for “to 50”, “value: 1.84” for “value: 0.039”, “+/- 0.19” for “+/- 0.002”
Summary of the method: (§4)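 Polyacrylamide gel unwinding of a radiolabelled 38 bp duplex RNA by recombinant NS3 with compound at 25 µM. Radioactivity at time points from triplicate experiments was averaged and fit to a single exponential to give rate constants.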

[8] = test system: Hepatitis C virus subtype 1b; assay: Inhibition of recombinant full length HCV genotype 1b NS3 helicase activity assessed as reduction in radiolabeled 38 bp dsRNA substrate unwinding t 25 uM preincubated for 20 mins followed by MgCl2/ATP addition and measured up to 4 mins by PAGE based phosphor imaging analysis relative to control; summary of the method: as §4
[9] = Inhibition of recombinant full length HCV genotype 1b NS3 interaction with 3'-FAM labeled ssDNA assessed as Kd for NS3-ssDNA complex at 25 uM by fluorescence polarization assay (reference value: 3.3 +/- 0.2 nM); parameters: species or system Hepatitis C virus subtype 1b
[10] = test system: Hepacivirus hominis; assay: Inhibition of HCV NS3/4A protease activity at 25 uM using Ac-Asp-Glu-Asp-EDANS-Glu-Glu-Abu-L-Lactoyl-Ser-Lys DABCYL-NH2 as substrate measured for 30 mins by fluorescence assay
Summary of the method: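 NS3–4A protease activity read by fluorescence of the internally quenched EDANS/DABCYL peptide after cleavage. Compounds were tested at 25 µM, with telaprevir at 10 µM as the positive control. Activities were normalized. Values are the mean ± standard deviation of triplicate measurements.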

[11] = test system: Hepacivirus hominis; assay: Inhibition of HCV NS3/4A protease activity at 10 uM using Ac-Asp-Glu-Asp-EDANS-Glu-Glu-Abu-L-Lactoyl-Ser-Lys DABCYL-NH2 as substrate measured for 30 mins by fluorescence assay relative to control
Summary of the method: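 Recombinant HCV NS3–4A with full protease activity, incubated with the internally quenched EDANS/DABCYL peptide substrate; cleavage read as the rise in fluorescence. Activities were normalized to control and given as mean ± standard deviation of triplicate measurements.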

SMILES | kcat [1] | Km [2] | inhibition [3] | IC50 [4] | inhibition [5] | K [6] | K [7] | inhibition [8] | Kd [9] | inhibition [10] | inhibition [11]
COc1ccc2c(c1)c(C=C1C(=O)NC(=S)NC1=O)cn2C(=O)c1ccc2ccccc2c1 | 73 s⁻¹ | 1000 µM | Active | 21.4 µM | Dose-dependent effect | 0.021 min⁻¹ | 2.38 min⁻¹ | 50% | 0.0028 µM | inactive | –
COc1ccc2c(c1)c(C=C1C(=O)NC(=S)NC1=O)cn2C(=O)c1cccc2ccccc12 | 68.7 s⁻¹ | 860 µM | Active | 23.5 µM | Dose-dependent effect | 0.024 min⁻¹ | 2.14 min⁻¹ | 50% | 0.0057 µM | inactive | –
O=C1NC(=S)NC(=O)C1=Cc1cn(C(=O)c2ccc3ccccc3c2)c2ccc(Cl)cc12 | – | – | inactive | – | – | – | – | – | – | – | –
O=C1NC(=S)NC(=O)C1=Cc1cn(C(=O)c2ccc3ccccc3c2)c2ccccc12 | 65.3 s⁻¹ | 480 µM | Active | 21.6 µM | Dose-dependent effect | 0.018 min⁻¹ | 1.81 min⁻¹ | 50% | 0.0031 µM | inactive | –
CCC[C@H](NC(=O)[C@@H]1[C@H]2CCC[C@H]2CN1C(=O)[C@@H](NC(=O)[C@@H](NC(=O)c1cnccn1)C1CCCCC1)C(C)(C)C)C(=O)C(=O)NC1CC1 | – | – | – | – | – | – | – | – | – | – | 85%
O=C1NC(=S)NC(=O)C1=Cc1cn(C(=O)c2cccc3ccccc23)c2ccc(Cl)cc12 | – | – | inactive | – | – | – | – | – | – | – | –
